Test [1] is described as follows: Ratio of IC50 of Medial perforant path(MPP) to IC50 of Lateral perforant path(LPP). Type of test: functional. The method in brief:
(§1)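 Ratio of IC50 values. For line 8, LPP IC50 from slice recording over [3H]APB binding IC50. Each IC50 is a weighted mean of IC50s calculated for each experimental point, or for steep agonist-like curves is read directly from the log concentration–response curve.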

For test [2], the species on record is Rattus norvegicus. The experiment in a line: Compound was evaluated for its ability to displace [3H]APB from rat brain synaptic plasma membrane preparations.
For test [3], the species on record is Rattus norvegicus. The experiment in a line: Compound was tested for inhibition of Medial perforant path(MPP) neurotransmission in hippocampus. Type of test: functional.
For test [4], the species on record is Rattus norvegicus. The experiment in a line: Compound was tested for inhibition of hippocampal excitatory neurotransmission in schaffer collateral -CA1 pyramidal cells. Type of test: functional. In short, it runs like this: (§2)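 Transverse hippocampal slices, 450 μm, from 30–90-day-old male Holtzman rats. Held at 30 °C, submerged in stirred medium (10 mM glucose, 124 mM NaCl, 3.3 mM KCl, 2.4 mM MgSO4, 2.5 mM CaCl2, 1.2 mM KH2PO4, 26 mM NaHCO3; 95:5 O2/CO2, pH 7.4). Evoked synaptic field potentials recorded extracellularly; CA1 electrodes in stratum radiatum. Drug started at threshold and doubled every 4 min. IC50 from fraction of uninhibited response versus log concentration.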

The species entered for test [5] is Rattus norvegicus. The experiment in a line: Hill coefficient value of compound was evaluated for [3H]-APB binding to rat brain synaptic plasma. In short, it runs like this:
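Rat forebrain synaptic plasma membranes (Holtzman rats, 30–90 days; sucrose gradient, 1.0–1.3 M interface; 3–5 mg protein/mL stock). Membranes ≤200 μg/mL preincubated 5 min at 33 °C, then 1 h at 33 °C. Final: 50 mM HEPES pH 7.4, 10 mM CaCl2, 100 nM DL-[3H]APB, displacer up to 1 mM. Separation by centrifugation, scintillation counting. Nonspecific binding with 1 mM unlabeled ligand. Triplicates on ≥3 membrane preparations.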

For test [6], the species on record is Rattus norvegicus. Kind of test: Compound was tested for inhibition of Lateral perforant path(LPP) neurotransmission in hippocampus. The format is functional. In short, it runs like this: as §2
For test [7], the species on record is Rattus norvegicus. The experiment in a line: Compound was tested for inhibition of Medial perforant path(MPP) neurotransmission in hippocampus. Type of test: functional.
The nature of test [8]: Ratio of IC50 of Lateral perforant path(LPP) to IC50 of [3H]- binding. Type of test: tissue-based. In short, it runs like this:
as §1

Test [9] is filed under the species Rattus norvegicus. The experiment in a line: Compound was tested for inhibition of hippocampal excitatory neurotransmission in schaffer collateral -CA1 pyramidal cells. Type of test: functional. The method in brief:
as §2

The results in this text go back to ChEMBL document CHEMBL1123240 (J Med Chem, 1986).

Broadly, the IC50 is the concentration at which inhibition is half-maximal. A lower IC50 goes with higher potency.

Regarding `N[C@@H](CCP(=O)(O)O)C(=O)O`, the Ratio in [1] was determined as 18. Moreover, the IC50 in the test listed under Rattus norvegicus [2] came to 1.5 µM; in the test filed under Rattus norvegicus [3], 45 µM; in the test filed under Rattus norvegicus [4], 2500 µM; in the test listed under Rattus norvegicus [6], 2.5 µM. Moreover, the nH in the test filed under Rattus norvegicus [5] stood at 0.8.
Regarding `N[C@@]1(C(=O)O)CCC[C@@H](P(=O)(O)O)C1`, the Ratio stood at 1.7 in [1] and 7.7 in [8]. The concentration for half-maximal inhibition (IC50) came out at 750 µM in the test listed under Rattus norvegicus [2], 10000 µM in the test listed under Rattus norvegicus [7], 9600 µM in the test filed under Rattus norvegicus [9] and 5800 µM in the test filed under Rattus norvegicus [6].
Turning to `N[C@@]1(C(=O)O)CC[C@@H](P(=O)(O)O)C1`, the IC50 is 80 µM in the test filed under Rattus norvegicus [2], 1850 µM in the test filed under Rattus norvegicus [7], > 10000 µM in the test listed under Rattus norvegicus [9] and 130 µM in the test filed under Rattus norvegicus [6]. The same compound came in with a nH in the test listed under Rattus norvegicus [5] of 1.
On to `N[C@@]1(C(=O)O)CC[C@H](P(=O)(O)O)C1`, for which the Ratio in [1] was 2.5. Also, the IC50 in the test listed under Rattus norvegicus [2] amounted to 4.7 µM; in the test filed under Rattus norvegicus [7], 2400 µM; in the test listed under Rattus norvegicus [9] it was 3800 µM; in the test filed under Rattus norvegicus [6], 960 µM. The compound further gave a nH in the test listed under Rattus norvegicus [5] of 1.
Turning to `N[C@@]1(C(=O)O)CCC[C@H](P(=O)(O)O)C1`, the Ratio worked out at 2.4 in test [1] and 3.7 in [8]. Further, the IC50 in the test listed under Rattus norvegicus [2] came out at 840 µM; in the test filed under Rattus norvegicus [7], 7300 µM; in the test listed under Rattus norvegicus [9], 8100 µM; in the test filed under Rattus norvegicus [6] it was 3100 µM.
